Measured values: ChEMBL document CHEMBL1268908, “Design, synthesis, radiolabeling, and in vivo evaluation of carbon-11 labeled N-[2-[4-(3-cyanopyridin-2-yl)piperazin-1-yl]ethyl]-3-methoxybenzamide, a potential positron emission tomography tracer for the dopamine D(4) receptors” (J Med Chem, 2010)

How the values were obtained:
Type in all cases: ADME, organism-based, Macaca mulatta
[1] = Biodistribution in rhesus monkey retina at 150.3 MBq, iv after 15 mins; settings: in vivo, 0.25 h
Hippocampus [2] = assay: Biodistribution in rhesus monkey hippocampus at 150.3 MBq, iv after 8.5 mins; settings: in vivo
Method in brief: (§1)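 Male rhesus monkey under ketamine 10 mg/kg im, head fixed; 20 min 68Ge-68Ga transmission scan, then 90 min dynamic 3D PET (6×0.5, 7×1, 20×2, 8×5 min frames) after iv [11C]-labelled tracer in saline, specific radioactivity about 2.9 TBq/μmol at injection. Regions defined on T1-weighted MRI; uptake expressed as % injected dose per mL.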

[3] = Biodistribution in rhesus monkey entorhinal cortex at 150.3 MBq, iv after 41 mins; settings: in vivo
Method in brief: (§2)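 Single male rhesus monkey anesthetized with ketamine 10 mg/kg im, head fixed. Attenuation correction by 20 min 68Ge-68Ga transmission scan. [11C]-tracer in saline (pH 7.4) given iv, specific radioactivity 2.9 TBq/μmol at injection. Dynamic 3D PET emission scan over 90 min in frames of 0.5 to 5 min. MRI T1 images used to define VOIs. Uptake expressed as […].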

[4] = Biodistribution in rhesus monkey cerebellum at 150.3 MBq, iv after 49 mins; settings: in vivo
Method in brief: (§3)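 Male rhesus monkey under ketamine (10 mg/kg im) with head fixation. After a 20 min 68Ge-68Ga transmission scan, the [11C]-labelled tracer in saline (pH 7.4) was injected iv, at 2.9 TBq/μmol specific radioactivity at injection. A dynamic 3D PET scan followed over 90 min (6×0.5, 7×1, 20×2, 8×5 min frames). Regions were defined on T1-weighted 1.5 T MRI, and uptake is given as %ID/mL.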

Hippocampus [5] = assay: Biodistribution in rhesus monkey hippocampus at 150.3 MBq, iv after 37 mins; settings: in vivo; method in brief: as §1
Striatum [6] = assay: Biodistribution in rhesus monkey striatum at 150.3 MBq, iv after 57.5 mins; settings: in vivo
[7] = Biodistribution in rhesus monkey occipital lobe at 150.3 MBq, iv after 5.5 mins; settings: in vivo
[8] = Biodistribution in rhesus monkey cingulate cortex at 150.3 MBq, iv after 27 mins; settings: in vivo, 0.45 h; method in brief: as §3
[9] = Biodistribution in rhesus monkey retina at 150.3 MBq, iv after 6.5 mins; settings: in vivo
[10] = Biodistribution in rhesus monkey cerebellum at 150.3 MBq, iv after 29 mins; settings: in vivo; method in brief: as §3
Hippocampus [11] = assay: Biodistribution in rhesus monkey hippocampus at 150.3 MBq, iv after 4.5 mins; settings: in vivo, 0.075 h; method in brief: as §1
[12] = Biodistribution in rhesus monkey occipital lobe at 150.3 MBq, iv after 39 mins; settings: in vivo, 0.65 h; method in brief: as §1
Striatum [13] = assay: Biodistribution in rhesus monkey striatum at 150.3 MBq, iv after 0.75 mins; settings: in vivo, 45 s
Striatum [14] = assay: Biodistribution in rhesus monkey striatum at 150.3 MBq, iv after 8.5 mins; settings: in vivo
Hippocampus [15] = assay: Biodistribution in rhesus monkey hippocampus at 150.3 MBq, iv after 5.5 mins; settings: in vivo; method in brief: as §1
Hippocampus [16] = assay: Biodistribution in rhesus monkey hippocampus at 150.3 MBq, iv after 11 mins; settings: in vivo; method in brief: as §2
[17] = Biodistribution in rhesus monkey entorhinal cortex at 150.3 MBq, iv after 21 mins; settings: in vivo, 0.35 h; method in brief: as §2
[18] = Biodistribution in rhesus monkey cerebellum at 150.3 MBq, iv after 77.5 mins; settings: in vivo; method in brief: as §3
Hippocampus [19] = assay: Biodistribution in rhesus monkey hippocampus at 150.3 MBq, iv after 19 mins; settings: in vivo; method in brief: as §2
[20] = Biodistribution in rhesus monkey cingulate cortex at 150.3 MBq, iv after 41 mins; settings: in vivo; method in brief: as §3
[21] = Biodistribution in rhesus monkey cerebellum at 150.3 MBq, iv after 31 mins; settings: in vivo; method in brief: as §3
Hippocampus [22] = assay: Biodistribution in rhesus monkey hippocampus at 150.3 MBq, iv after 15 mins; settings: in vivo, 0.25 h; method in brief: as §2
[23] = Biodistribution in rhesus monkey retina at 150.3 MBq, iv after 37 mins; settings: in vivo
Hippocampus [24] = assay: Biodistribution in rhesus monkey hippocampus at 150.3 MBq, iv after 77.5 mins; settings: in vivo; method in brief: as §1
[25] = Biodistribution in rhesus monkey cingulate cortex at 150.3 MBq, iv after 15 mins; settings: in vivo, 0.25 h; method in brief: as §3
[26] = Biodistribution in rhesus monkey cerebellum at 150.3 MBq, iv after 2.25 mins; settings: in vivo, 135 s; method in brief: as §3
[27] = Biodistribution in rhesus monkey retina at 150.3 MBq, iv after 2.25 mins; settings: in vivo, 135 s
Striatum [28] = assay: Biodistribution in rhesus monkey striatum at 150.3 MBq, iv after 37 mins; settings: in vivo
[29] = Biodistribution in rhesus monkey occipital lobe at 150.3 MBq, iv after 67.5 mins; settings: in vivo, 1.125 h
Striatum [30] = assay: Biodistribution in rhesus monkey striatum at 150.3 MBq, iv after 77.5 mins; settings: in vivo
[31] = Biodistribution in rhesus monkey cerebellum at 150.3 MBq, iv after 23 mins; settings: in vivo; method in brief: as §3
Hippocampus [32] = assay: Biodistribution in rhesus monkey hippocampus at 150.3 MBq, iv after 62.5 mins; settings: in vivo; method in brief: as §1
[33] = Biodistribution in rhesus monkey occipital lobe at 150.3 MBq, iv after 27 mins; settings: in vivo, 0.45 h; method in brief: as §1
[34] = Biodistribution in rhesus monkey cerebellum at 150.3 MBq, iv after 25 mins; settings: in vivo; method in brief: as §3
Hippocampus [35] = assay: Biodistribution in rhesus monkey hippocampus at 150.3 MBq, iv after 7.5 mins; settings: in vivo, 0.125 h; method in brief: as §1
[36] = Biodistribution in rhesus monkey occipital lobe at 150.3 MBq, iv after 29 mins; settings: in vivo; method in brief: as §1
Striatum [37] = assay: Biodistribution in rhesus monkey striatum at 150.3 MBq, iv after 87.5 mins; settings: in vivo
Hippocampus [38] = assay: Biodistribution in rhesus monkey hippocampus at 150.3 MBq, iv after 9.5 mins; settings: in vivo; method in brief: as §1
[39] = Biodistribution in rhesus monkey occipital lobe at 150.3 MBq, iv after 11 mins; settings: in vivo; method in brief: as §1
[40] = Biodistribution in rhesus monkey cerebellum at 150.3 MBq, iv after 62.5 mins; settings: in vivo; method in brief: as §3
[41] = Biodistribution in rhesus monkey occipital lobe at 150.3 MBq, iv after 77.5 mins; settings: in vivo
[42] = Biodistribution in rhesus monkey cerebellum at 150.3 MBq, iv after 11 mins; settings: in vivo; method in brief: as §3
Striatum [43] = assay: Biodistribution in rhesus monkey striatum at 150.3 MBq, iv after 9.5 mins; settings: in vivo
[44] = Biodistribution in rhesus monkey cingulate cortex at 150.3 MBq, iv after 21 mins; settings: in vivo, 0.35 h; method in brief: as §3
[45] = Biodistribution in rhesus monkey cingulate cortex at 150.3 MBq, iv after 25 mins; settings: in vivo; method in brief: as §3
Striatum [46] = assay: Biodistribution in rhesus monkey striatum at 150.3 MBq, iv after 62.5 mins; settings: in vivo
[47] = Biodistribution in rhesus monkey retina at 150.3 MBq, iv after 87.5 mins; settings: in vivo
Striatum [48] = assay: Biodistribution in rhesus monkey striatum at 150.3 MBq, iv after 31 mins; settings: in vivo
[49] = Biodistribution in rhesus monkey entorhinal cortex at 150.3 MBq, iv after 19 mins; settings: in vivo; method in brief: as §2

## [11CH3]Oc1cccc(C(=O)NCCN2CCN(c3ncccc3C#N)CC2)c1
[1]
  Drug uptake: 50.94 kBq/ml
Hippocampus [2]
  Drug uptake: 30.9853 kBq/ml
[3]
  Drug uptake: 11.877 kBq/ml
[4]
  Drug uptake: 10.45 kBq/ml
Hippocampus [5]
  Drug uptake: 12.43 kBq/ml
Striatum [6]
  Drug uptake: 9.776 kBq/ml
[7]
  Drug uptake: 32.15 kBq/ml
[8]
  Drug uptake: 15.6843 kBq/ml
[9]
  Drug uptake: 44.54 kBq/ml
[10]
  Drug uptake: 14.54 kBq/ml
Hippocampus [11]
  Drug uptake: 41.63 kBq/ml
[12]
  Drug uptake: 9.974 kBq/ml
Striatum [13]
  Drug uptake: 64.38 kBq/ml
Striatum [14]
  Drug uptake: 31.7 kBq/ml
Hippocampus [15]
  Drug uptake: 39.36 kBq/ml
Hippocampus [16]
  Drug uptake: 27 kBq/ml
[17]
  Drug uptake: 19.46 kBq/ml
[18]
  Drug uptake: 8.009 kBq/ml
Hippocampus [19]
  Drug uptake: 18.77 kBq/ml
[20]
  Drug uptake: 10.93 kBq/ml
[21]
  Drug uptake: 13.26 kBq/ml
Hippocampus [22]
  Drug uptake: 20.97 kBq/ml
[23]
  Drug uptake: 57.39 kBq/ml
Hippocampus [24]
  Drug uptake: 8.119 kBq/ml
[25]
  Drug uptake: 20.1 kBq/ml
[26]
  Drug uptake: 44.35 kBq/ml
[27]
  Drug uptake: 36.9 kBq/ml
Striatum [28]
  Drug uptake: 12.6 kBq/ml
[29]
  Drug uptake: 7.697 kBq/ml
Striatum [30]
  Drug uptake: 8.262 kBq/ml
[31]
  Drug uptake: 16.31 kBq/ml
Hippocampus [32]
  Drug uptake: 8.242 kBq/ml
[33]
  Drug uptake: 14.42 kBq/ml
[34]
  Drug uptake: 15.53 kBq/ml
Hippocampus [35]
  Drug uptake: 34.09 kBq/ml
[36]
  Drug uptake: 13.8 kBq/ml
Striatum [37]
  Drug uptake: 8.125 kBq/ml
Hippocampus [38]
  Drug uptake: 30.28 kBq/ml
[39]
  Drug uptake: 21.64 kBq/ml
[40]
  Drug uptake: 8.418 kBq/ml
[41]
  Drug uptake: 8.127 kBq/ml
[42]
  Drug uptake: 24.15 kBq/ml
Striatum [43]
  Drug uptake: 31.24 kBq/ml
[44]
  Drug uptake: 17.1 kBq/ml
[45]
  Drug uptake: 16.82 kBq/ml
Striatum [46]
  Drug uptake: 9.547 kBq/ml
[47]
  Drug uptake: 52.04 kBq/ml
Striatum [48]
  Drug uptake: 14.4435 kBq/ml
[49]
  Drug uptake: 21.93 kBq/ml
